The target in series [1] is T1, Tyrosine-protein phosphatase non-receptor type 1 (Homo sapiens) (UniProt P18031).
T1 sequence (whole entry): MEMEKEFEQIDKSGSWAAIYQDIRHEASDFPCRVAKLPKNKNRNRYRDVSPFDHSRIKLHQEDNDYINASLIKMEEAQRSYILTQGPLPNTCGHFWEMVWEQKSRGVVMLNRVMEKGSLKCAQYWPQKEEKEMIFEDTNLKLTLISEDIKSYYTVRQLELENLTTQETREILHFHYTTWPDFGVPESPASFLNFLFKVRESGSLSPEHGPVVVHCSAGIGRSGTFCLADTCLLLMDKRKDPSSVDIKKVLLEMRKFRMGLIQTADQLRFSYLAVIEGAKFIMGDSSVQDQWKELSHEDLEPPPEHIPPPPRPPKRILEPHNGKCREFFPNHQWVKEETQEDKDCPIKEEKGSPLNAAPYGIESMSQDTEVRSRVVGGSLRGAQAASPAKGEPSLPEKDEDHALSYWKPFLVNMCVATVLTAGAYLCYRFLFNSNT
The experiment in a line: Inhibition of PTP1B (unknown origin).

Series [2] has as its target Nuclear factor NF-kappa-B complex (Homo sapiens) (UniProt Q00653+P19838+Q04206). The experiment in a line: Inhibition of TNFalpha-stimulated NF-kappaB signaling (unknown origin) expressed in HEK293 cells by luciferase reporter gene assay. Format: cell-based.
The nature of series [3]: Inhibition of XBP1 mRNA splicing (unknown origin) expressed in mouse B16-F10-XBP1-DBD-luc cells incubated for 8 hrs by luciferase reporter gene assay. Format: cell-based. A general note: In a reporter assay the amount or activity of a reporter protein is the signal.
A short description of series [4]: Selectivity index, ratio of CC50 for human MT4 cells to EC50 for HIV-1 NL 4-3 infected in MT4 cells. The format is toxicity, cell-based. The settings on record: read-out: Ratio CC50/EC50.
Series [5] concerns Human immunodeficiency virus 1. The series is described as follows: Antiviral activity against HIV-1 NL 4-3 infected in MT4 cells assessed as inhibition of virus-induced cytopathic effect. Format: functional, organism-based. The note with it: Human immunodeficiency virus 1, NL 4-3, MT4. An outline of the steps:
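HIV-1 NL4-3-infected MT-4 cultures; run per a prior method with minor changes. The read-out is protection of cells from virus-induced cytopathic effect. EC50 is the concentration giving 50% protection, derived by curve fitting.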
For orientation: Protection from cytopathic effect is a common read-out in antiviral testing.

Structures are written as SMILES. Calls of active or inactive are those of the source. The calls are words filed in the database; no cut-off is given here.

Data on nine compounds can be found in ChEMBL document CHEMBL3352335, “Eurifoloids A-R, structurally diverse diterpenoids from Euphorbia neriifolia” (J Nat Prod, 2014).

For orientation: EC50 means the concentration needed to bring the measured effect to its halfway point.

Nuclear factor NF-kappa-B complex (Homo sapiens), sequence (P19838 whole entry, looked up): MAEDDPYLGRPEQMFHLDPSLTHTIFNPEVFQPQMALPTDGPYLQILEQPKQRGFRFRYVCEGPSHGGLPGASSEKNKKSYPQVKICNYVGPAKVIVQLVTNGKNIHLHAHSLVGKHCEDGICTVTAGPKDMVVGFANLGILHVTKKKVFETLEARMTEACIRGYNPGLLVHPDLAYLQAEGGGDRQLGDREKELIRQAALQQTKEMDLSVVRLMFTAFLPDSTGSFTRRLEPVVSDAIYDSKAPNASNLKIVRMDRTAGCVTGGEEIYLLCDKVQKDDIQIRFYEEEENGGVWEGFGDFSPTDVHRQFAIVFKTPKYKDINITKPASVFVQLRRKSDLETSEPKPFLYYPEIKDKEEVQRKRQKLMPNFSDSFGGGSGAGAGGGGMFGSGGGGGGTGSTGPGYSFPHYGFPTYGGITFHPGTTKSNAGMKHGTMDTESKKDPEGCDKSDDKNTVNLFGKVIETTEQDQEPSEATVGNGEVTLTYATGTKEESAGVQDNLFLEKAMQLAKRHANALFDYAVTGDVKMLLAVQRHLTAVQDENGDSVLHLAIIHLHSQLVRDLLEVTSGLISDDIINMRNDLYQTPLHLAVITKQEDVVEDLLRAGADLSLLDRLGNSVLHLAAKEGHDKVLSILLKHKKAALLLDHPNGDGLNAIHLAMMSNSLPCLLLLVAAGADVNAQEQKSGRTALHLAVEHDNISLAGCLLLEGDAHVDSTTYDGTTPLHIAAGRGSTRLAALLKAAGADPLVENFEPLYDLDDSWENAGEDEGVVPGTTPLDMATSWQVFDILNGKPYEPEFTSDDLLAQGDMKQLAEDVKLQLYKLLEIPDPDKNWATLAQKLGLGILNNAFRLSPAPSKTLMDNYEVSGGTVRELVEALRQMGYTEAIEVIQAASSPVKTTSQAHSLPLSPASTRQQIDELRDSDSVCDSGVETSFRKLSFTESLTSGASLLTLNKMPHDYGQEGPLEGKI
Nuclear factor NF-kappa-B complex (Homo sapiens), sequence (Q00653 whole entry, looked up): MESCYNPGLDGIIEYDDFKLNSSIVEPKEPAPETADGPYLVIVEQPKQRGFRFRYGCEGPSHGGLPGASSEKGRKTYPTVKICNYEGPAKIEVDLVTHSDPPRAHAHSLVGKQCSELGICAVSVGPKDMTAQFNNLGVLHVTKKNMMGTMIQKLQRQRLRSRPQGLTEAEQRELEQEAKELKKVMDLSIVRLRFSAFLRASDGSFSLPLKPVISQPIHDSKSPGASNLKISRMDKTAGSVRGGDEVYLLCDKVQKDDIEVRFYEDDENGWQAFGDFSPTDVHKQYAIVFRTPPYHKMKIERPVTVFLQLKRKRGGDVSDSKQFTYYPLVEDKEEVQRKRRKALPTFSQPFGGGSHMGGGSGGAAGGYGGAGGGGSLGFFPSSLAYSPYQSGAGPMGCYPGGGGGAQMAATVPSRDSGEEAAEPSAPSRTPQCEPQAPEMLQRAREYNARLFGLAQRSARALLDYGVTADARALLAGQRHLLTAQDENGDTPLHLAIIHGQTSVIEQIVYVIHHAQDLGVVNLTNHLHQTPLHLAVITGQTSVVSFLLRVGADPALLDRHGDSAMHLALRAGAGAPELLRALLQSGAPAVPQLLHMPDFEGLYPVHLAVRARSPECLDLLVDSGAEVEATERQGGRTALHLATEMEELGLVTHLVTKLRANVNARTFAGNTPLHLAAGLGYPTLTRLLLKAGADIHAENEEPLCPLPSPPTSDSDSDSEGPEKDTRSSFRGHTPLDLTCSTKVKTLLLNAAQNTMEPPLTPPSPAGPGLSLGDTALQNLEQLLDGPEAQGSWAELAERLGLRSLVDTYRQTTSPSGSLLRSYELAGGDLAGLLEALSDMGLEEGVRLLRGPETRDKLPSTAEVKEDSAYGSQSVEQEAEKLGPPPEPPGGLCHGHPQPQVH
Nuclear factor NF-kappa-B complex (Homo sapiens), sequence (Q04206 whole entry, looked up): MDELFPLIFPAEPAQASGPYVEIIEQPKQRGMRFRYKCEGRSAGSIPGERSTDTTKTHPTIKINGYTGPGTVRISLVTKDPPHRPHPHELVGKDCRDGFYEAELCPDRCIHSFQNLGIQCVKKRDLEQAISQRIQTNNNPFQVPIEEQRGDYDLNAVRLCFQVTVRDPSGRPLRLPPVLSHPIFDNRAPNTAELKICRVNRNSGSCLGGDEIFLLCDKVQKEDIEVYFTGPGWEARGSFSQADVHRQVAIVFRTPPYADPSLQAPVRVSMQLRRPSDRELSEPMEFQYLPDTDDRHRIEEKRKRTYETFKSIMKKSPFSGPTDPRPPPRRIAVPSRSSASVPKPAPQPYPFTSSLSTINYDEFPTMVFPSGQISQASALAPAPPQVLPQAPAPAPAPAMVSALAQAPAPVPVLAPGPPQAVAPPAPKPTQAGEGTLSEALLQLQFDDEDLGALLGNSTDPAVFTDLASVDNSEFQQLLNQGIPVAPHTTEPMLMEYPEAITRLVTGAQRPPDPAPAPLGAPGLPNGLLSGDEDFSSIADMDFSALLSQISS

With `C=C1C[C@@]23CC[C@@H]4C(C)(C)C(=O)CC[C@@]4(C)[C@@H]2C[C@@H]1[C@@H](O)[C@H]3O`, the inhibition entry in series [1], in series [2] and in series [3] was “inactive” in each case.

For the compound `CC(=O)O[C@H]1C2=C(C[C@H]3OC(=O)C(C)=C13)[C@@]1(C)[C@H](CC2)C(C)(C)CC[C@@H]1O`, in series [4], the selectivity ratio came out at 8.6. In addition, the EC50 in series [5] turned out to be 3.58 µM.

Regarding `C=C[C@@]1(C)C=C2CC[C@@H]3[C@@](C)(C=O)[C@H](OC(C)=O)CC[C@@]3(C)[C@@H]2C[C@@H]1O`, the inhibition entry in series [1], in series [2] and in series [3] was “inactive” each time.

Take `C=C[C@@]1(C)C=C2CC[C@@H]3C(C)(C)[C@H](OC(C)=O)CC[C@@]3(C)[C@@H]2C[C@@H]1O`: the inhibition result in series [1], in series [2] and in series [3] was “inactive” in each case.

Turning to `CC1=C2[C@H]3O[C@]34CC[C@@H]3C(C)(C)CC[C@H](O)[C@@]3(C)[C@@H]4C[C@H]2OC1=O`, the selectivity ratio in series [4] is 10.3. The 50% effective concentration (EC50) in series [5] was 7.4 µM.

In the case of `C[C@@]12CCC(=O)[C@@](C)(CO)[C@H]1CC[C@@]13CC[C@@H](C[C@H]12)[C@](O)(CO)C3`, the inhibition result in series [1], in series [2] and in series [3] was “inactive” each time.

For `CC1(C)C(=O)CC[C@]2(C)[C@@H]1CC[C@@]13CC[C@@H](C[C@H]12)C(=O)C3`, the inhibition entry in series [1], in series [2] and in series [3] was “inactive” each time.

As to `C=C1C[C@@]23CC[C@@H]4C(C)(C)C(=O)CC[C@@]4(C)[C@@H]2C[C@@H]1C[C@H]3O`, the inhibition entry in series [1], in series [2] and in series [3] was “inactive” in each case.

Consider `C=C[C@@]1(C)C=C2CC[C@H]3[C@@](C)(CC[C@@H](OC(C)=O)[C@]3(C)C(=O)O)[C@@H]2C[C@@H]1O`, for which the inhibition result in series [1], in series [2] and in series [3] was “inactive” each time.
